This is a sample that favours compounds with a hit; in the whole collection about 2.4% have one here.
Jurkat NFkB inh: inhibitors of induced NF-kB luciferase reporter, primary screen, TCR NF-kB activation inhibitor project, cell-based, luminescence, uHTS. Jurkat, PMA/ionomycin-induced NF-kB luciferase reporter. inhibition, % at 4 µM. 0.53% of 330,000 active. AID 435003, 2010; in the data active = inhibition above about 50%
aDG glyco act: activators of alpha-DG glycosylation, primary screen, uHTS, Pro5-aDG cells, AlphaScreen | alpha-DG glycosylation AlphaScreen (IIH6); 0% Pro5, 100% B10-LARGE cell signal | activation, % at 10 µM | AID 624168, 2012 | 0.22% of 360,000 active;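 active = activation of at least 8% versus controls, or a plate z-score of at least 8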;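 note: Pro5 are CHO cells carrying HIG-tagged alpha-DG that lacks glycosylation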
NR2E3 ag-1: NR2E3 agonists in two-hybrid cells, primary screen, cell-based, luminescence, CHO-S, Gal4-NCOR/VP16-NR2E3. inhibition of corepressor binding, % at 3.98 µM. luciferase. 0.35% of 360,000 active. Photoreceptor-specific nuclear receptor (Homo sapiens), Q9Y5X4. AID 602229, 2012;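 active = inhibition above the mean of all tested compounds plus 3 SD, cut at about 70% in these data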;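 note: higher means lower luciferase signal from less NR2E3 corepressor binding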
697 NFkB inh: inhibitors of PMA/ionomycin-induced NF-kB reporter, 697 cells, primary screen, B-cell NF-kB inhibitor project, cell-based, luminescence, uHTS. 697 B-cell NF-kB luciferase reporter, 16 h. 0.33% of 330,000 active. inhibition, % at 4 µM; in the data active = inhibition above about 35%
MPTP block: mitochondrial permeability transition pore inhibitors, primary screen, biochemical, isolated mouse mitochondria, absorbance; AID 602449, 2012; 1.4% of 360,000 active; inhibition, % at 10 µM; Ca2+ swelling absorbance, 30 min;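 active = inhibition of 50% or more, scaled per plate between neutral and stimulator controls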
NR2E3 ag-2: inhibitors of NR2E3-RetCOR corepressor binding, primary screen, NR2E3 agonist project, biochemical, TR-FRET, GST-NR2E3, biotin-RetCOR. Photoreceptor-specific nuclear receptor (Homo sapiens), Q9Y5X4. 1536-well. inhibition of corepressor binding, % at 4.78 µM. 0.12% of 320,000 active. AID 2300, 2010;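 active = percent inhibition above the cutoff of mean plus 3 SD of all tested compounds, set per screening campaign, cut at about 20% in these data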
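system = GST-tagged NR2E3 plus biotinylated RetCOR corepressor | input = 1.35 nM GST-NR2E3 | also added = 7 nM biotin-RetCOR | schedule = 5 h incubation at 4 °C | measured by = TR-FRET with europium anti-GST and streptavidin-D2, 340 nm excitation | read-out = percent loss of FRET ratio relative to control wells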
NR2E3 ag confirm-1: NR2E3 agonists, confirmation, biochemical, TR-FRET; 39% of 360 active; shares compounds with NR2E3 ag-2; cell-free NR2E3 corepressor release, 5 h; activation (reported as inhibition), % at 3.98 µM; in the data active = activation above about 20%
PPARg-NCOR2 ctr: agonists of PPARg-NCOR2 corepressor interaction, counter-screen for NR2E3 agonist project, biochemical, TR-FRET. shares compounds with NR2E3 ag-2. TR-FRET PPARg-NCOR2 coregulator interaction. inhibition, % at 3.98 µM. 45% of 360 active. AID 504787, 2011; in the data active = inhibition above about 20%
NR2E3 ag confirm-2: NR2E3 agonist confirmation in cells, cell-based, luminescence, CHO-S two-hybrid; CHO-S mammalian two-hybrid NR2E3-NCOR, luciferase luminescence; shares compounds with NR2E3 ag-1; AID 624378, 2012; inhibition, % at 3.98 µM; 51% of 2,300 active;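 active = average inhibition above a cutoff equal to the mean inhibition of all tested compounds plus one SD, cut at about 70% in these data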
GAL4-VP16 luc: GAL4-VP16 reporter modulators, confirmation, counter-screen for NR2E3 agonist project, cell-based, luminescence, CHO-S, high throughput; shares compounds with NR2E3 ag-1; CHO-S GAL4-VP16 luciferase reporter; inhibition, % at 3.98 µM; 29% of 2,300 active; AID 624379, 2012;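 active = mean inhibition above a cutoff equal to the average over all tested compounds plus one standard deviation, cut at about 70% in these data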;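 note: luciferase from a UAS reporter driven by GAL4-VP16 transactivation; higher means less reporter light so more repression of VP16 activity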
MPTP counter: fluorescence retest of MPTP screen hits in isolated mitochondria, single concentration | shares compounds with MPTP block | membrane potential, Rhodamine 123 fluorescence | inhibition, % at 10 µM | 78% of 5,000 active; in the data active = inhibition above about 22%
Hits are given with their value.

Results for N#C/C(=C\c1c(Cl)cccc1Cl)c1nc2ccccc2[nH]1 ?
Jurkat NFkB inh: inactive; aDG glyco act: inactive; NR2E3 ag-1: inactive; 697 NFkB inh: inactive; MPTP block: inactive; NR2E3 ag-2: inactive

Results for Cc1ccc2c(c1)N(C)/C(=C/c1cccc[n+]1CCO)S2 ?
Jurkat NFkB inh: inactive; aDG glyco act: inactive; NR2E3 ag-1: inactive; 697 NFkB inh: inactive; MPTP block: inactive; NR2E3 ag-2: inactive

How did COc1ccc(NC(=S)Nc2ccc3nsnc3c2)cc1 do in these assays?
Jurkat NFkB inh: inactive; aDG glyco act: 7.8; NR2E3 ag-1: inactive; 697 NFkB inh: inactive; MPTP block: 60; NR2E3 ag-2: 29; NR2E3 ag confirm-1: inactive; PPARg-NCOR2 ctr: inactive; MPTP counter: 78

How did CSc1ncccc1C(=O)NC1CCCCCCC1 do in these assays?
Jurkat NFkB inh: inactive; aDG glyco act: inactive; NR2E3 ag-1: inactive; 697 NFkB inh: inactive; MPTP block: inactive; NR2E3 ag-2: inactive

What do the screens show for `C=CCn1c(NC(=O)c2ccccc2Cl)c(C#N)c2nc3ccccc3nc21`?
Jurkat NFkB inh: inactive; aDG glyco act: inactive; NR2E3 ag-1: inactive; 697 NFkB inh: inactive; MPTP block: 74; NR2E3 ag-2: 38; NR2E3 ag confirm-1: inactive; PPARg-NCOR2 ctr: 42; MPTP counter: 79

What do the screens show for `CCOc1ccc(NC(=S)Nc2ccc3nsnc3c2)cc1`?
Jurkat NFkB inh: inactive; aDG glyco act: 7.8; NR2E3 ag-1: inactive; 697 NFkB inh: inactive; MPTP block: 86; NR2E3 ag-2: 31; NR2E3 ag confirm-1: inactive; PPARg-NCOR2 ctr: inactive; MPTP counter: 77

Results for O=C(CCC(=O)N1CCN(c2ccc(F)cc2)CC1)c1ccc(Cl)cc1 ?
Jurkat NFkB inh: inactive; aDG glyco act: inactive; NR2E3 ag-1: inactive; 697 NFkB inh: inactive; MPTP block: inactive; NR2E3 ag-2: inactive

What do the screens show for `COC(=O)Cn1cc(S(=O)(=O)NCc2ccc(C)cc2)c2cc([N+](=O)[O-])ccc21`?
Jurkat NFkB inh: inactive; aDG glyco act: inactive; NR2E3 ag-1: inactive; 697 NFkB inh: inactive; MPTP block: inactive

How did S=c1nc(SCc2ccccc2)[nH]c2ccccc12 do in these assays?
Jurkat NFkB inh: inactive; aDG glyco act: inactive; NR2E3 ag-1: inactive; 697 NFkB inh: inactive; MPTP block: inactive; NR2E3 ag-2: 35; NR2E3 ag confirm-1: 36; PPARg-NCOR2 ctr: 55; NR2E3 ag confirm-2: inactive; GAL4-VP16 luc: inactive

How did C/C(=N\NC(=S)NC1CCCCC1)c1ccccc1 do in these assays?
Jurkat NFkB inh: inactive; aDG glyco act: inactive; NR2E3 ag-1: inactive; 697 NFkB inh: inactive; MPTP block: inactive; NR2E3 ag-2: inactive; NR2E3 ag confirm-2: inactive; GAL4-VP16 luc: inactive

Source: PubChem (several laboratories)
